This is a sample that favours compounds with a hit; in the whole collection about 4.9% have one here.
STAT1 inh – STAT1 signaling inhibitors, primary screen, cell-based, HTS, luciferase reporter. NIH 3T3 STAT1-luciferase reporter, IFN-gamma, luminescence. inhibition, % at 5.5 µM. hit rate 0.35% among 200,000;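 active = inhibition above a set limit, the mean inhibition across all tested compounds plus 3 SD, cut at about 34% in these data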;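 note: 0% = IFN-gamma with DMSO and 100% = IFN-gamma with 300 µM nifuroxazide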
STAT3 act-1 – IL-6 driven STAT3 reporter potentiators, primary screen, U3A cells, luciferase, luminescence, MLSCN library; IL-6 STAT3-luciferase reporter; 100% = signal with IL-6 EC80 alone; activation (% of control), % at 5.6 µM; hit rate 0.91% among 190,000;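 active = activation above the screen-wide mean of compound activation plus 3 SD, cut at about 130% in these data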;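 note: 0% = background luminescence of wells with medium and substrate only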
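Assay system – human STAT1-deficient U3A cells with stable STAT3-luciferase reporter · Also added – IL-6 (33 ng/mL) · Schedule – compound 1 h, then IL-6 6 h at 37 °C · Technique – reporter luminescence signal · Evaluation – % activation versus median of IL-6-stimulated wells · Benchmarks – IL-6-only wells as 100% reference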
NF-kB neuron act – activators of NF-kB expression in neurons, primary screen, cell-based, HTS; AID 1239, 2008; human neuronal cells, NF-kB reporter expression; stronger effect = higher value; hit rate 1.6% among 190,000; fold change at 12.5 µM; in the data active = fold change above about 3.3
STAT3 inh – IL-6 driven STAT3 reporter inhibitors, primary screen, U3A cells, luciferase, luminescence, MLSCN library. IL-6 STAT3-luciferase reporter; host cell line lacks STAT1. inhibition, % at 5.5 µM. hit rate 0.89% among 190,000;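 active = inhibition above the mean inhibition across all screened compounds plus 3 SD, cut at about 44% in these data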;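 note: 0% = DMSO only wells and 100% = 100 µM nifuroxazide control wells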
APP 5'UTR act – activators of APP 5'UTR luciferase reporter, primary screen, SH-SY5Y cells. activation, % at 2 µM. hit rate 1% among 190,000. SH-SY5Y APP 5'UTR luciferase reporter, luminescence; zero percent = DMSO vehicle wells;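 active = activation above a set limit, based on mean plus 3 SD of controls, cut at about 140% in these data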
STAT1 act-1 – STAT1 signaling activators, primary screen, cell-based, HTS, luciferase reporter | NIH 3T3 STAT1-luciferase reporter, IFN-gamma, luminescence; 100% = IFN-gamma alone, no compound | activation (% of control), % at 5.5 µM | hit rate 2.6% among 200,000 | AID 932, 2007;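 active = activation above the screen-wide mean activation plus 3 SD, cut at about 130% in these data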;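 note: raw ratio to IFN-gamma control signal so 100% means no change and 0% no light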
STAT3 act-2 – STAT3 reporter potentiators, retest of hits, confirmation, U3A cells, luciferase, luminescence | shares compounds with STAT3 act-1 | IL-6 potentiation; U3A cells lack STAT1; 100 means same as IL-6 alone | potentiation (% of control), % at 5.7 µM | hit rate 64% among 1,200 | AID 1267, 2008;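 active = percent activation of the STAT3 luciferase reporter above a set limit taken from the earlier primary screen, cut at about 130% in these data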;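 note: 0% = background signal of medium plus substrate and 100% = median of IL-6 with DMSO wells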
NFkB act STAT3ct – NF-kB reporter activators in human cells, counter-screen for STAT3 activator project; shares compounds with STAT3 act-1; activation (% of control), % at 5.7 µM; hit rate 11% among 1,200; NF-kappaB reporter activation; in the data active = activation above about 120%;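 note: reporter induced by TNF-alpha stimulation; 100% = median of stimulated DMSO wells and 0% = no signal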
STAT1 act-2 – STAT1 reporter activators, IFN-gamma induced, counter-screen for STAT3 activator project, cell-based, NIH 3T3, luciferase luminescence; shares compounds with STAT3 act-1; NIH 3T3 STAT1-luciferase reporter; activation (% of control), % at 5.7 µM; hit rate 13% among 1,200;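 active = activation above the solvent-only control well mean plus 3 SD, set per screening run, cut at about 120% in these data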;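 note: 100% = IFN-gamma with DMSO median signal so 100% means no change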
* marks the source's active call; other numbers are inactive results; i = inactive; . = no result shown.

SMILES	STAT1 inh	STAT3 act-1	NF-kB neuron act	STAT3 inh	APP 5'UTR act	STAT1 act-1	STAT3 act-2	NFkB act STAT3ct	STAT1 act-2
Cn1c(=O)c2c(nc(Br)n2Cc2ccccc2Cl)n(C)c1=O	5.1	93.1	1.03	15.4	-4.1	95.4	.	.	.
CCOc1ccc(CCNC(=O)CSc2cc(=O)n(CC)c3ccccc23)cc1OCC	6.9	94.1	1.2	5.0	-7.2	95.6	.	.	.
O=C(O)/C=C/c1ccc(OCc2cccc(F)c2)cc1	-5.6	98.3	1.31	5.6	24.2	104.1	.	.	.
O=C(Cc1ccc(Cl)cc1)Nc1ccc(N2CCN(C(=O)c3ccco3)CC2)cc1	-3.0	90.6	0.83	14.9	-5.5	98.1	.	.	.
O=C(OCc1nc2ccccc2s1)C1CCN(C2=NS(=O)(=O)c3ccccc32)CC1	-13.7	146.7*	1.33	-44.2	50.6	112.5	142.4*	121.3*	134.3*
Cc1ccc(S(=O)(=O)NC(=O)NC(C)Cc2ccccc2)cc1 (configuration not stated)	0.3	111.0	1.02	-6.5	-6.7	99.3	.	.	.
Cc1ccc(O)c(C2=NCCNC(C(F)(F)F)=C2)c1	-9.6	100.5	1.15	-3.7	-2.1	108.9	.	.	.
CCCCCCc1nnc(N)s1	3.5	98.9	1.3	1.5	1.7	96.8	.	.	.
Cn1c(SCc2cccnc2)nc2c(c1=O)SCC2	7.5	102.1	0.99	2.4	-0.9	90.6	.	.	.
Cc1nc2cc(-c3ccc(Cl)cc3)nn2c(NCCN(C)C)c1C	-10.3	150.7*	1.82	-46.9	75.7	108.4	183.2*	116.9	120.5*
Clc1ccc(SCc2cn3cccnc3n2)cc1	-26.0	97.7	1.77	6.8	3.0	123.8	.	.	.
COc1ccc(-c2nnc(Nc3nc4c(OC)cccc4s3)o2)cc1	-7.0	159.1*	1.12	-68.7	5.6	106.4	136.5*	100.6	104.5
Brc1ccc(-c2cn3c(n2)CCc2ccc4cccnc4c2-3)cc1	4.8	156.7*	0.54	-66.6	8.3	95.7	148.9*	100.8	89.5
O=C(NNC(=O)C1CCCO1)c1ccc(F)cc1 (configuration not stated)	3.4	93.4	0.97	6.0	-17.7	97.0	.	.	.
COc1ccc(C2CC3(CC(C)(C)NC(SC)=N3)Oc3cc(O)cc(C)c32)cc1 (configuration not stated)	-24.6	536.9*	1.14	i	1.2	121.5	381.9*	114.2	127.4*
COc1ccc(OC)c(NC(=O)c2[nH]c(C)c(C(C)=O)c2C)c1	-1.6	150.9*	0.9	-54.8	-3.2	101.4	152.4*	105.9	104.1
COc1cc(C(=O)N/N=C/C2CC=CCC2)cc(OC)c1OC (configuration not stated)	-11.3	144.1*	0.67	-59.5	-93.0	110.3	98.6	103.5	96.7
Cn1cc(C(=O)Nc2ccc(Cl)cc2)c(C(F)(F)F)n1	9.6	98.1	0.94	4.3	-3.8	90.9	.	.	.
CCOc1ccccc1CN1CCN(Cc2cc3ccccc3[nH]2)CC1CCO (configuration not stated)	19.6	136.1*	0.67	-36.0	1.8	80.9	150.2*	98.3	93.7

Screens from PubChem BioAssay.
